The record followed here is publication PMC11447854 (ACS Omega, 2024).

For orientation: IC50 means the point on the concentration scale where inhibition reaches its midpoint.

Molecules are shown by their SMILES. A value given as a limit tells only on which side of the number the result lay.

One assay concerns HeLa cells. The experiment in a line: cells. The assay is classed as cell-based, human. To be noted: for IC50: Homo sapiens, HeLa, 24 h, read-out: cell-based IC50 (HeLa, μM); for F, activity fold compared to hit compounds, F = IC50(Hit)/IC50(Lead): from HeLa IC50, hit = 6a, 7a or 8a of the same series; for activity improvement compared to gefitinib (fold): HeLa cells, IC50 versus commercial drug gefitinib.

The next assay deals with T1, rhCOX-2 (Homo sapiens, UniProt P35354).
T1 sequence (P35354 18-604): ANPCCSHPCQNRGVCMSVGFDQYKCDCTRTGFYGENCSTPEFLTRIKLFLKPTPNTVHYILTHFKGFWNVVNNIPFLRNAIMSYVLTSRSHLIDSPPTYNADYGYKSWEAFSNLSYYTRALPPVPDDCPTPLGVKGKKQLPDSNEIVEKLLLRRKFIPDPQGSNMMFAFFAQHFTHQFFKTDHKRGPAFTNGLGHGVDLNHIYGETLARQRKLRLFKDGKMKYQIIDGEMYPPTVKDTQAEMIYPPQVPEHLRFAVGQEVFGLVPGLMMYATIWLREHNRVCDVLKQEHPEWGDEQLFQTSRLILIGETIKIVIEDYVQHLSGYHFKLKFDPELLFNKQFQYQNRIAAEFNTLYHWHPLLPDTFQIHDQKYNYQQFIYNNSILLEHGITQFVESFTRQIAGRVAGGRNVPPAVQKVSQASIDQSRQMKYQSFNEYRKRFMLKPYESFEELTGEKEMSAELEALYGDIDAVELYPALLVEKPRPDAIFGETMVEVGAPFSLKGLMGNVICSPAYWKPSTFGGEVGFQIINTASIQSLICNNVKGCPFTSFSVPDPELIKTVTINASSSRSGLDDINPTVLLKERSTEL
Briefly: COX-2 enzyme-based activity test. Format: biochemical.

A further assay concerns HEK293 cells. The experiment in a line: CCK8 proliferation inhibition assay, HEK293 normal cells. The assay is classed as cell-based, human. The note with it: for IC50: Homo sapiens, HEK293, read-out: cell-based IC50 (HEK293, μM); for SI = IC50(HEK293)/IC50(HeLa): fold selectivity for cancer cells (HeLa) over normal cells (HEK293). The essentials:
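HEK293 and HeLa cells were seeded at 5000 cells/well and grown 24 h at 37 °C, 5% CO2. They were then exposed 24 h to test compound at 1.0–10.0 mg/L in serum-free medium, alongside untreated, DMSO-solvent and gefitinib controls. After a PBS wash and 3 h with CCK8, […]. IC50 came from inhibition relative to control. SI = IC50(HEK293)/IC50(HeLa).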
(In general: Tetrazolium dyes change colour on reduction, which living cells bring about.)

Take `C/C(=N\NC(=O)C(C)c1ccc(CC(C)C)cc1)c1cc2cc(Cl)cc(Cl)c2oc1=O` (centres unmarked) [6f, (E)-N′-(1-(6,8-Dichloro-2-oxo-2H-chromen-3-yl)ethylidene)-2-(4-isobutylphenyl)propanehydrazide]: the IC50 was found to be 4.34 µM in the assay with HeLa cells and 1.51 µM on rhCOX-2. Besides, the “F, activity fold compared to hit compounds, F = IC50(Hit)/IC50(Lead)” value (“F, activity fold” for short) with HeLa cells was found to be 1.06.
`C/C(=N\NC(=O)C(C)c1ccc(CC(C)C)cc1)c1cc2cc(F)ccc2oc1=O` (centres unmarked) [6b, (E)-N′-(1-(6-Fluoro-2-oxo-2H-chromen-3-yl)ethylidene)-2-(4-isobutylphenyl)propanehydrazide]: in the assay on HeLa cells, the IC50 came to 2.59 µM and the “F, activity fold” value was 1.78.
For `CC(C)Cc1ccc(C(C)C(=O)O)cc1` (centres unmarked) [ibuprofen, reference compound], the IC50 in the assay on HeLa cells was more than 200 µM.
Take `CC(C)Cc1ccc(C(C)C(=O)NNC(=O)c2cc3cc(Cl)ccc3oc2=O)cc1` (centres unmarked) [7d, 6-Chloro-N′-(2-(4-isobutylphenyl)propanoyl)-2-oxo-2H-chromene-3-carbohydrazide]: in the assay with HeLa cells, the IC50 worked out at 137 µM and the “F, activity fold” value came out at 0.03.
With `CC(C)Cc1ccc(C(C)c2nnc(-c3cc4cc(Cl)cc(Cl)c4oc3=O)o2)cc1` (centres unmarked) [8d, 6,8-Dichloro-3-(5-(1-(4-isobutylphenyl)ethyl)-1,3,4-oxadiazol-2-yl)-2H-chromen-2-one], in the assay with HeLa cells, the IC50 was more than 200 µM.
On to `CC(C)Cc1ccc(C(C)c2nnc(-c3cc4cc(F)ccc4oc3=O)o2)cc1` (centres unmarked) [8b, 6-Fluoro-3-(5-(1-(4-isobutylphenyl)ethyl)-1,3,4-oxadiazol-2-yl)-2H-chromen-2-one], for which, in the assay with HeLa cells, the IC50 turned out to be 122 µM and the “F, activity fold” value is 0.04.
The like results for `C/C(=N\NC(=O)C(C)c1ccc(CC(C)C)cc1)c1cc2ccccc2oc1=O` (centres unmarked) [6a, (E)-2-(4-Isobutylphenyl)-N′-(1-(2-oxo-2H-chromen-3-yl)ethylidene)propanehydrazide] were, in that order, 4.64 µM and 1.00.
Consider `CC(C)Cc1ccc(C(C)C(=O)NNC(=O)c2cc3ccccc3oc2=O)cc1` (centres unmarked) [7a, N′-(2-(4-Isobutylphenyl)propanoyl)-2-oxo-2H-chromene-3-carbohydrazide], for which, in the assay with HeLa cells, the IC50 is 4.61 µM and the “F, activity fold” value is given as 1.00. At rhCOX-2, this compound came in with an IC50 of 2.82 µM.
In the case of `C/C(=N\NC(=O)C(C)c1ccc(CC(C)C)cc1)c1cc2cc(Br)cc(Br)c2oc1=O` (centres unmarked) [6c, (E)-N′-(1-(6,8-Dibromo-2-oxo-2H-chromen-3-yl)ethylidene)-2-(4-isobutylphenyl)propanehydrazide], in the assay on HeLa cells, the “activity improvement compared to gefitinib (fold)” value is “approximately 10 fold”; the 50% inhibitory concentration (IC50) amounted to 0.606 µM; the “F, activity fold” value was determined as 7.61. Moreover, in the assay with HEK293 cells, the IC50 was found to be 32.2 µM and the “SI = IC50(HEK293)/IC50(HeLa)” value is 53.18. At rhCOX-2, this compound registered an IC50 of 2.67 µM.
`CC(C)Cc1ccc(C(C)c2nnc(-c3cc4cc(Br)cc(Br)c4oc3=O)o2)cc1` (centres unmarked) [8e, 6,8-Dibromo-3-(5-(1-(4-isobutylphenyl)ethyl)-1,3,4-oxadiazol-2-yl)-2H-chromen-2-one]: the IC50 with HeLa cells is more than 200 µM.
On to `C/C(=N\NC(=O)C(C)c1ccc(CC(C)C)cc1)c1cc2cc(C)ccc2oc1=O` (centres unmarked) [6e, (E)-2-(4-Isobutylphenyl)-N′-(1-(6-methyl-2-oxo-2H-chromen-3-yl)ethylidene)propanehydrazide], for which, in the assay on HeLa cells, the IC50 stood at 2.19 µM and the “F, activity fold” value is listed as 2.11.
The like results for `C/C(=N\NC(=O)C(C)c1ccc(CC(C)C)cc1)c1cc2cc(Cl)ccc2oc1=O` (centres unmarked) [6g, (E)-N′-(1-(6-Chloro-2-oxo-2H-chromen-3-yl)ethylidene)-2-(4-isobutylphenyl)propanehydrazide] were, in that order, 2.56 µM and 1.80.
For the compound `C/C(=N\NC(=O)C(C)c1ccc(CC(C)C)cc1)c1cc2ccc(O)cc2oc1=O` (centres unmarked) [6d, (E)-N′-(1-(7-Hydroxy-2-oxo-2H-chromen-3-yl)ethylidene)-2-(4-isobutylphenyl)propanehydrazide], in the assay with HeLa cells, the IC50 is 6.65 µM and the “F, activity fold” value is listed as 0.69. The compound further registered an IC50 at rhCOX-2 of 1.04 µM.
Consider `Cc1ccc2oc(=O)c(C(=O)NNC(=O)C(C)c3ccc(CC(C)C)cc3)cc2c1` (centres unmarked) [7b, N′-(2-(4-Isobutylphenyl)propanoyl)-6-methyl-2-oxo-2H-chromene-3-carbohydrazide], for which, in the assay with HeLa cells, the IC50 was 42.7 µM and the “F, activity fold” value came out at 0.11.
In the case of `CC(C)Cc1ccc(C(C)C(=O)NNC(=O)c2cc3ccc(O)cc3oc2=O)cc1` (centres unmarked) [7c, 7-Hydroxy-N′-(2-(4-isobutylphenyl)propanoyl)-2-oxo-2H-chromene-3-carbohydrazide], in the assay with HeLa cells, the 50% inhibitory concentration (IC50) came to 8.92 µM and the “F, activity fold” value is on record as 0.52.
On to `CC(C)Cc1ccc(C(C)C(=O)NNC(=O)c2cc3cc(Cl)cc(Cl)c3oc2=O)cc1` (centres unmarked) [7g, 6,8-Dichloro-N′-(2-(4-isobutylphenyl)propanoyl)-2-oxo-2H-chromene-3-carbohydrazide], for which, in the assay with HeLa cells, the “activity improvement compared to gefitinib (fold)” value was “approximately 10 fold”; the IC50 amounted to 0.783 µM; the “F, activity fold” value was determined as 5.89. In the assay with HEK293 cells, the IC50 was 20 µM and the “SI = IC50(HEK293)/IC50(HeLa)” value worked out at 25.49.
On to `CC(C)Cc1ccc(C(C)c2nnc(-c3cc4ccccc4oc3=O)o2)cc1` (centres unmarked) [8a, 3-(5-(1-(4-Isobutylphenyl)ethyl)-1,3,4-oxadiazol-2-yl)-2H-chromen-2-one], for which, in the assay on HeLa cells, the IC50 came out at 4.66 µM and the “F, activity fold” value was 1.00.
The like results for `Cc1ccc2oc(=O)c(-c3nnc(C(C)c4ccc(CC(C)C)cc4)o3)cc2c1` (centres unmarked) [8f, 3-(5-(1-(4-Isobutylphenyl)ethyl)-1,3,4-oxadiazol-2-yl)-6-methyl-2H-chromen-2-one] were, in that order, 42.3 µM and 0.11.
In the case of `CC(C)Cc1ccc(C(C)C(=O)NNC(=O)c2cc3cc(F)ccc3oc2=O)cc1` (centres unmarked) [7e, 6-Fluoro-N′-(2-(4-isobutylphenyl)propanoyl)-2-oxo-2H-chromene-3-carbohydrazide], the figures for the IC50 in the assay with HeLa cells and on rhCOX-2 were 3.68 µM and 0.294 µM, respectively. Moreover, the “F, activity fold” value in the assay with HeLa cells amounted to 1.25.
`CC(C)Cc1ccc(C(C)C(=O)NNC(=O)c2cc3cc([N+](=O)[O-])ccc3oc2=O)cc1` (centres unmarked) [7f, N′-(2-(4-Isobutylphenyl)propanoyl)-6-nitro-2-oxo-2H-chromene-3-carbohydrazide]: in the assay with HeLa cells, the IC50 was 6.25 µM and the “F, activity fold” value was 0.74. This compound also returned an IC50 against rhCOX-2 of 0.982 µM.
As to `CC(C)Cc1ccc(C(C)c2nnc(-c3cc4cc(Cl)ccc4oc3=O)o2)cc1` (centres unmarked) [8c, 6-Chloro-3-(5-(1-(4-isobutylphenyl)ethyl)-1,3,4-oxadiazol-2-yl)-2H-chromen-2-one], in the assay with HeLa cells, the IC50 worked out at 82.2 µM and the “F, activity fold” value amounted to 0.06.
The like results for `CC(C)Cc1ccc(C(C)C(=O)NNC(=O)c2cc3cc(Br)cc(Br)c3oc2=O)cc1` (centres unmarked) [7h, 6,8-Dibromo-N′-(2-(4-isobutylphenyl)propanoyl)-2-oxo-2H-chromene-3-carbohydrazide] were, in that order, 0.889 µM and 5.18.
